pEC50, pIC50: −log10 of the molar value.
Legend:
MT4 = experiment: Cytotoxicity against human MT4 cells assessed as inhibition of cell growth by measuring ATP by CellTiter-Glo luminescent cell viability assay; format: toxicity, cell-based
Procedure, shortened: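 MT4 cells were cultured in parallel with the anti-HIV-1 cultures (NL4-3, MOI 0.001, 4 days, medium with compound refreshed at 48 h). Viability was read as ATP of metabolically active cells by CellTiter-Glo luminescence. Dose-response curves came from three independent experiments.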

[1] = test system: Human immunodeficiency virus 1; experiment: Anti-HIV activity against Human immunodeficiency virus 1 […] infected in human MT4 cells assessed as inhibition of viral infection measured after 4 days by serial dilution based p24 ELISA analysis; format: functional, organism-based; conditions: Human immunodeficiency virus 1, MT4, 96 h
Procedure, shortened: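 HIV-1 NL4-3 at MOI 0.001 infected MT4 cells with compounds present at various concentrations (4-fold serial dilutions across the inhibitory phase). Fresh compound-containing medium was added 48 h post-infection. Replication was read by p24 ELISA at 4 days post-infection. Dose-response curves came from three independent experiments.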

C=C(C)[C@@]12OC34CCC/C=C\CCCC[C@H](CCC)[C@@H]5[C@@H]6[C@]7(O[C@]5(C)OC7=O)[C@H](O)[C@@]5(CO)O[C@H]5[C@@H]([C@H]1O3)[C@]6(O4)[C@H](COC(=O)c1ccccc1)[C@H]2OC(C)=O
pIC50 (MT4): < 7.49
pEC50 [1]: < 7.49

C=C(C)[C@@]12OC34CCC/C=C\CCCC[C@H](CCC)[C@@H]5[C@@H]6[C@]7(O[C@]5(C)OC7=O)[C@H](O)[C@@]5(CO)O[C@H]5[C@@H]([C@H]1O3)[C@]6(O4)[C@H](C)[C@H]2OC(C)=O
pIC50 (MT4): < 7.49
pEC50 [1]: < 7.49

C=C(C)[C@]12C[C@@H](COC(=O)c3ccccc3)[C@@]34OC5(O[C@@H]1[C@@H]3[C@@H]1O[C@]1(CO)[C@@H](O)[C@@]1(O)[C@H]4[C@H]([C@H](C)[C@@H]1OC(=O)c1ccccc1)[C@H](C)CCCCCC[C@H]5O)O2
pIC50 (MT4): < 7.49

C=C(C)[C@@]12OC34CCC/C=C\CCCC[C@H](CCC)[C@H]5[C@H](C)C(=O)[C@@]6(O)[C@H](O)[C@@]7(CO)O[C@H]7[C@@H]([C@H]1O3)[C@](O4)([C@H](C)[C@H]2OC(C)=O)[C@H]56
pIC50 (MT4): < 7.49
pEC50 [1]: 8.08

C=C(C)[C@@]12OC34CCC/C=C\CCCC[C@H](CCC)[C@H]5[C@H](C)C(=O)[C@@]6(O)[C@H](O)[C@@]7(CO)O[C@H]7[C@@H]([C@H]1O3)[C@](O4)([C@H](COC(=O)C(C)C)[C@H]2OC(C)=O)[C@H]56
pIC50 (MT4): 7.67
pEC50 [1]: 8.54

C=C(C)[C@@]12OC34CCC/C=C\CCCC[C@H](CCC)[C@@H]5[C@@H]6[C@]7(O[C@]5(C)OC7=O)[C@H](O)[C@@]5(CO)O[C@H]5[C@@H]([C@H]1O3)[C@]6(O4)[C@H](COC(=O)C(C)C)[C@H]2OC(C)=O
pIC50 (MT4): < 7.49
pEC50 [1]: 7.53

Source: ChEMBL document CHEMBL5137129, “Anti-HIV Macrocyclic Daphnane Orthoesters with an Unusual Macrocyclic Ring from Edgeworthia chrysantha” (J Nat Prod, 2022)
